Sampled rows, rich in hits. Any-hit rate of the full collection: about 3.7%.
KCNQ1 block = blocks the human KCNQ1 potassium channel | P51787 | CHO-K1 KCNQ1, FluxOR thallium flux fluorescence; stronger effect = higher value | B-score at 10 µM | 310,000 compounds, 1.3% hits | AID 2642;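 active means compounds whose thallium flux B-score, printed positive for inhibition, exceeds three library SD while starting fluorescence stays within three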;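 further: channel opened by potassium depolarization with thallium stimulus after 20 min compound exposure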
Kir21 inh = blocks the mouse Kir2.1 inward-rectifier potassium channel. HEK293-Kir2.1, FluxOR thallium flux fluorescence; stronger effect = lower value. P35561. AID 1672. 310,000 compounds, 0.85% hits. B-score at 10 µM;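 active means fluorescence ratio B-score at or below minus 3 SD of library scores, with starting-brightness B-score within 2 SD, cut at about -4.2 in these data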;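 further: channel flux triggered by added potassium and thallium sulfate stimulus; B-score of peak minus minimum fluorescence over baseline after thallium stimulus; more negative B-score means stronger Kir2.1 block with less thallium influx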
KCNQ1 act = potentiates or activates the human KCNQ1 potassium channel; P51787; CHO-K1 KCNQ1, thallium flux FluxOR fluorescence; stronger effect = higher value; B-score at 10 µM; 310,000 compounds, 0.35% hits; AID 2648;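 active means fluorescence ratio B-score, a plate-corrected score, at least three library SD, with initial intensity B-score within 5 SD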
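assay system = CHO-K1 cells stably expressing KCNQ1 | medium = assay buffer, equal DMSO in all wells | timing = 37 °C overnight plating, 90-min dark dye load, 20-min compound pretreatment | measured by = kinetic FluxOR thallium fluorescence, 10-s 1-Hz baseline, 110-s post-stimulus read | measure = fluorescence change relative to baseline, converted to B score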
KCNK9 inh = human KCNK9 channel inhibition; Q9NPC2; B-score at 10 µM; HEK293 KCNK9, FluxOR thallium flux fluorescence; stronger effect = lower value; 310,000 compounds, 1.2% hits;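 active means ratio B-score over 3 SD below the library mean, with starting fluorescence within 5 SD of its mean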;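 further: negative B-score means less thallium flux so channel inhibition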
KCNK3 block = human KCNK3 channel inhibition, primary screen. O14649. CHO-KCNK3 thallium flux, FluxOR fluorescence; stronger effect = lower value. B-score at 10 µM. 340,000 compounds, 0.84% hits. AID 602410;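 active means B-score under library mean minus 4 SD, starting fluorescence ratio at most library mean plus 5 SD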;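 further: more negative B-score means stronger inhibition of thallium flux through KCNK3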
hERG protect = hERG (human) protection from proarrhythmic block; CHO-hERG, FluxOR thallium flux, dofetilide IC70 present; activation (rescue from dofetilide block), less the hit threshold, % at 10 µM; 310,000 compounds, 0.51% hits;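 active means activation above the mean of controls blocked by dofetilide plus 5 SD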;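 further: thallium influx through hERG after potassium depolarization seen as dye fluorescence rise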
KCNQ1 inh valid = confirmation of human KCNQ1 potassium channel inhibitors | shares compounds with KCNQ1 block | KCNQ1 cell line, FluxOR thallium flux fluorescence | inhibition, % at 10 µM | 1,600 compounds, 93% hits | AID 588353;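 active means primary screen active, with duplicate mean exceeding buffer control mean plus 3 SD of buffer wells, cut at about 28% in these data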;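 further: 0% = buffer control ratio and 100% = XE991 inhibitor control ratio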
CHO KCNQ1 ctr = activity in parental CHO cells lacking KCNQ1; 1,600 compounds, 21% hits; fluorescence ratio (Tl flux) at 10 µM; parental CHO-K1, FluxOR thallium flux fluorescence ratio; stronger effect = lower value; zero means no signal rise above baseline; shares compounds with KCNQ1 block;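 active means mean of duplicate thallium-flux fluorescence ratios in parental host cells more than 5 SD below the buffer control mean, cut at about 0.38 in these data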;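 further: ratio is peak minus minimum fluorescence divided by baseline fluorescence; actives read low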
KCNQ1 APC inh = human KCNQ1 inhibition validated by electrophysiology; shares compounds with KCNQ1 block; KCNQ1-CHO cells, automated patch clamp current; calls only at 10 µM; 490 compounds, 20% hits;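 active means KCNQ1 current drop exceeding 3 SD of negative control wells, seen in both duplicate runs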;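 further: steady state current during a 2 s step from -80 to +40 mV; negative values mean current inhibition and positive values mean potentiation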
KCNQ2 inh = rat KCNQ2 inhibition in KCNQ1 inhibitor specificity screen; KCNQ2 cells, FluxOR thallium flux fluorescence; shares compounds with KCNQ1 block; 1,600 compounds, 71% hits; inhibition, % at 10 µM;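 active means mean percent inhibition of the KCNQ2 thallium signal more than 5 SD above the buffer-only control wells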;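 further: KCNQ2 expressed in CHO cells; 0% = buffer control wells and 100% = XE-991 inhibitor control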
Target sequence (O88943 whole entry, looked up): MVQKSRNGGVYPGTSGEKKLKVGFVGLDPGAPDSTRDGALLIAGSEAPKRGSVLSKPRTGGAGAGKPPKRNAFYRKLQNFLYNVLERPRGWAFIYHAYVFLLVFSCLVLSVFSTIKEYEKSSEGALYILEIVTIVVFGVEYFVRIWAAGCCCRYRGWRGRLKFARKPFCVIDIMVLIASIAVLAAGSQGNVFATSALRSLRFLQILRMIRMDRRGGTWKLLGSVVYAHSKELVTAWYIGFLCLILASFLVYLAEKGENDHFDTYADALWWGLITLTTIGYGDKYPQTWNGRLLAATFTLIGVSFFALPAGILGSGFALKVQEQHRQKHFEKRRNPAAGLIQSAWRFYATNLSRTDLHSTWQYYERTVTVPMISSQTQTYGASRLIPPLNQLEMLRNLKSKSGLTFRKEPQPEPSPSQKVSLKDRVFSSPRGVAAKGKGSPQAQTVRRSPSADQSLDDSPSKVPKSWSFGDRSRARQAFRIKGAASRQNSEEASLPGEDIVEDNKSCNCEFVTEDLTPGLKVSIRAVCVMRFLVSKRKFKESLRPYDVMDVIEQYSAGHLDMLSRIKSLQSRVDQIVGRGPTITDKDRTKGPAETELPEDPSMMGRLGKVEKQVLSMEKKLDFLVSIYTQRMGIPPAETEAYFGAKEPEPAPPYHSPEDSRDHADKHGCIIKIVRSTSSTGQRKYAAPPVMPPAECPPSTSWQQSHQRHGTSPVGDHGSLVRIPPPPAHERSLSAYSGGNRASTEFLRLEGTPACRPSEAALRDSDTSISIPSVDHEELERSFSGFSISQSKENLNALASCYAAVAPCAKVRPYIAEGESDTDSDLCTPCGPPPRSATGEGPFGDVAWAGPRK
KCNQ1-KCNE1 inh = KCNQ1 inhibitor that also blocks human KCNQ1/KCNE1 channel; shares compounds with KCNQ1 block; KCNQ1/KCNE1 cells, FluxOR thallium flux fluorescence; inhibition, % at 10 µM; 1,600 compounds, 77% hits;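 active means mean percent inhibition of duplicate wells above the buffer-only control mean plus 3 SD of those controls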;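 further: 0% = buffer only wells and 100% = XE-991 inhibitor control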
KCNK9 inh conf = confirmation of human KCNK9 potassium channel inhibitors; 4,900 compounds, 43% hits; shares compounds with KCNK9 inh; HEK293 KCNK9 cells, FluxOR thallium flux fluorescence; inhibition, % at 10 µM;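 active means thallium signal inhibited by more than 5 SD of the compound-free buffer control wells, on both duplicate plates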;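 further: 0% = assay buffer control wells without compound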
Kir2-1 spec = selectivity of KCNK9 modulators against mouse Kir2.1; AID 492993; 4,900 compounds, 4% hits; Kir2.1 cells, FluxOR thallium flux fluorescence; shares compounds with KCNK9 inh; inhibition, % at 10 µM;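 active means thallium signal drop more than 5 SD beyond the mean of the no-compound control wells, seen in both duplicate plates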;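 further: signal is fluorescence rise after thallium addition divided by baseline fluorescence; plate controls were assay buffer only for no effect and full block by chlorpromazine control for full effect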
HEK293 Tl ctr = second counter-screen for KCNK9 modulators: effect in non-induced cells | shares compounds with KCNK9 inh | non-induced KCNK9-HEK293, FluxOR thallium flux | inhibition, % at 10 µM | 4,900 compounds, 40% hits | AID 492997;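 active means thallium signal drop beyond 5 SD of the untreated control mean, on both duplicate plates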;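 further: plate controls were buffer only IC0 wells for no effect and SID17386958 at its maximal inhibitory level for full effect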
KCNK3 inh conf = confirmation of human KCNK3 two-pore domain potassium channel inhibitors. shares compounds with KCNK3 block. CHO-KCNK3 thallium flux, FluxOR fluorescence; 0% buffer, 100% carvedilol maximal block. ratio percent of control, % at 10 µM. 2,400 compounds, 99% hits. AID 651638;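 active means ratio percent of control, averaged over triplicates, above buffer control mean plus 5 SD, cut at about 64% in these data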;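 further: ratio is the fluorescence rise from min to max over baseline after thallium stimulus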
KCNK3 uninduced = activity in cells without induced KCNK3 expression | shares compounds with KCNK3 block | non-induced KCNK3 parental cells, FluxOR thallium flux; stronger effect = lower value | thallium flux ratio (lower = more inhibition) at 10 µM | 2,400 compounds, 40% hits | AID 651747;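 active means thallium flux ratio, averaged over three wells, more than 5 SD below the buffer control mean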;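 further: host cells are CHO cells without KCNK3 induction; ratio is peak minus trough fluorescence over baseline then normalized to buffer controls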
* hit, by the source's call.

Results for Cc1cc(C)n(-c2cc(C(C)(C)C)nc3c(-c4ccccc4)cnn23)n1 ?
KCNQ1 block: 8*; Kir21 inh: -0.65; KCNQ1 act: inactive; KCNK9 inh: inactive; KCNK3 block: -13*; hERG protect: -8; KCNQ1 inh valid: 85*; CHO KCNQ1 ctr: 0.5; KCNQ2 inh: inactive; KCNQ1-KCNE1 inh: 114%*; KCNK3 inh conf: 108*; KCNK3 uninduced: inactive

How did COc1ccc(Cl)cc1C(=O)Nc1ccccc1N1CCCCC1 do in these assays?
KCNQ1 block: 7*; Kir21 inh: -0.43; KCNQ1 act: inactive; KCNK9 inh: -8.9*; KCNK3 block: -8.9*; hERG protect: -12; KCNQ1 inh valid: 103*; CHO KCNQ1 ctr: 0.41; KCNQ1 APC inh: inactive; KCNQ2 inh: 99%*; KCNQ1-KCNE1 inh: 146%*; KCNK9 inh conf: 50%*; Kir2-1 spec: inactive; HEK293 Tl ctr: 46%*; KCNK3 inh conf: 107*; KCNK3 uninduced: inactive

What do the screens show for `COc1ccc(OCCNc2cc(N3CCCCC3)ccc2[N+](=O)[O-])cc1`?
KCNQ1 block: inactive; Kir21 inh: -0.44; KCNQ1 act: inactive; KCNK9 inh: inactive; KCNK3 block: inactive; hERG protect: 0

How did O=C(c1cc(-c2cccc(Cl)c2)nc2ccccc12)N1CCN(c2ccccn2)CC1 do in these assays?
KCNQ1 block: 6*; Kir21 inh: 0.2; KCNQ1 act: inactive; KCNK9 inh: inactive; KCNK3 block: -9.9*; hERG protect: -9; KCNQ1 inh valid: 69*; CHO KCNQ1 ctr: 0.42; KCNQ2 inh: 108%*; KCNQ1-KCNE1 inh: 84%*; KCNK3 inh conf: 120*; KCNK3 uninduced: 0.12*

What do the screens show for `Cc1ccc(Cl)cc1N1CCN(C(=O)c2cc3c(=O)n(C)c4ccccc4c3n2C)CC1`?
KCNQ1 block: 15*; Kir21 inh: -0.74; KCNQ1 act: inactive; KCNK9 inh: inactive; KCNK3 block: -16*; hERG protect: -12; KCNQ1 inh valid: 120*; CHO KCNQ1 ctr: 0.4; KCNQ1 APC inh: inactive; KCNQ2 inh: 126%*; KCNQ1-KCNE1 inh: inactive; KCNK3 inh conf: 137*; KCNK3 uninduced: inactive

What do the screens show for `COc1cccc(C(=O)Nc2cccc(-c3ccccc3)c2)c1`?
KCNQ1 block: 9*; Kir21 inh: -1.6; KCNQ1 act: inactive; KCNK9 inh: inactive; KCNK3 block: -12*; hERG protect: -2; KCNQ1 inh valid: 148*; CHO KCNQ1 ctr: 0.44; KCNQ1 APC inh: inactive; KCNQ2 inh: 99%*; KCNQ1-KCNE1 inh: active; KCNK3 inh conf: 113*; KCNK3 uninduced: inactive

How did Cc1ccccc1N1C(=O)c2cc(S(N)(=O)=O)c(Cl)cc2NC1C (configuration not stated) do in these assays?
KCNK3 block: inactive

How did CCOC(=O)c1[nH]c2ccc(Cl)cc2c1-c1ccccc1 do in these assays?
KCNQ1 block: inactive; Kir21 inh: 0.36; KCNQ1 act: inactive; KCNK9 inh: inactive; KCNK3 block: inactive; hERG protect: -13

What do the screens show for `c1ccc(Cc2nnc(N3CCCCC3)c3ccccc23)cc1`?
KCNQ1 block: inactive; Kir21 inh: -2.3; KCNQ1 act: inactive; KCNK9 inh: inactive; KCNK3 block: inactive; hERG protect: -4; KCNK9 inh conf: inactive; Kir2-1 spec: inactive; HEK293 Tl ctr: inactive

How did O=C(COC(=O)/C=C/c1ccc2c(c1)OCO2)NCc1ccccc1 do in these assays?
KCNK3 block: inactive

What do the screens show for `COc1ccc(/C=C(/NC(=O)c2ccco2)C(=O)NCc2ccco2)cc1OC`?
KCNQ1 block: inactive; Kir21 inh: 0.94; KCNQ1 act: inactive; KCNK9 inh: inactive; KCNK3 block: inactive; hERG protect: -10

Results for CCN(C(=O)c1cc2c(s1)-c1ccccc1OC2)c1cc(OC)ccc1OC ?
KCNQ1 block: 7*; Kir21 inh: -0.55; KCNQ1 act: inactive; KCNK9 inh: -17*; KCNK3 block: -14*; hERG protect: -7; KCNQ1 inh valid: 110*; CHO KCNQ1 ctr: 0.37*; KCNQ2 inh: 96%*; KCNQ1-KCNE1 inh: 185%*; KCNK9 inh conf: 68%*; Kir2-1 spec: inactive; HEK293 Tl ctr: 32%*; KCNK3 inh conf: 132*; KCNK3 uninduced: 0.12*

What do the screens show for `CC1=NN(C(=O)COc2cc(C)ccc2C(C)C)C(O)(c2ccccc2)C1` (configuration not stated)?
KCNQ1 block: inactive; Kir21 inh: -0.01; KCNQ1 act: inactive; KCNK9 inh: -15*; KCNK3 block: -9.8*; hERG protect: -11; KCNK9 inh conf: 58%*; Kir2-1 spec: inactive; HEK293 Tl ctr: 38%*; KCNK3 inh conf: 120*; KCNK3 uninduced: 0.16*

What do the screens show for `CCc1nc2sc3c(c2c(=S)[nH]1)CC(C)(C)OC3`?
KCNQ1 block: inactive; Kir21 inh: 0.76; KCNQ1 act: inactive; KCNK9 inh: inactive; KCNK3 block: inactive; hERG protect: -5
